Experimental data of several laboratories.
Protocols differ between the studies behind these lines.
Target: Homeodomain-interacting protein kinase 1 (HIPK1, Homo sapiens, UniProt Q86Z02)

| SMILES | effect on | action | technique | tested at | quantity | result |
| --- | --- | --- | --- | --- | --- | --- |
| O=c1[nH]c2ccccc2n1C1CCN(Cc2ccc(-c3[nH]c4cc5ncnc5cc4nc3-c3ccccc3)cc2)CC1 | cell-free assay | – | – | 0.5 µM | remaining signal | 106% |
| Cn1cc(-c2cc(F)cc(N3CCn4c(cc5c4CCCC5)C3=O)c2CO)cc(Nc2ccc(N3CCN(C4COC4)CC3)cn2)c1=O | enzyme activity | inhibitor | – | 0.1 µM | inhibition | 5% |
| COc1ncccc1-c1cnn2ccc(N3CCN(C(=O)OC(C)C)CC3)nc12 | binding | – | competition with immobilised ligand | 1 µM | remaining binding | 92% |
| Nc1ncc(-c2nc(N3CCOCC3)nc(N3CCOCC3)n2)c(C(F)F)n1 | binding | – | competition with immobilised ligand | 10 µM | remaining binding | 69% |
| Cn1cc(-c2cccc(N3CCc4c(sc5c4CC(C)(C)C5)C3=O)c2CO)cc(Nc2ccncn2)c1=O | enzyme activity | inhibitor | – | 1 µM | inhibition | -2% |
| Cn1cncc1[C@@](O)(COc1ccc(C#N)cc1-c1ccc(OC(F)(F)F)cc1)c1ccc(C#N)cc1 | cell-free assay | – | competition with immobilised ligand | 1 µM | remaining binding | 79% |
| Cc1nn(C)cc1-c1nc2c(N3CCN(Cc4ccc(Cl)cc4)CC3)c(Cl)cnc2[nH]1 | binding | – | competition with immobilised ligand | 1 µM | remaining binding | 66% |
| CC(C)(C)c1cc(C=C(C#N)C#N)cc(Br)c1O | enzyme activity | inhibitor | – | 0.5 µM | remaining activity | 104% |
